# Hits are enriched below; roughly 1.5% of the tested compounds scored in any of these assays.
# APJ agonist – APJ receptor agonism; AID 2520; 0.11% of 330,000 active; P35414; CHO-K1 APJ PathHunter beta-arrestin, luminescence; 0% DMSO wells, 100% apelin; activation, % at 20 µM;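 active means activation more than six SD over the plate average, tested at 20 µM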;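 further: 0% = DMSO alone and 100% = apelin-13 at 10 nM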
# Target sequence (P35414 whole entry, looked up): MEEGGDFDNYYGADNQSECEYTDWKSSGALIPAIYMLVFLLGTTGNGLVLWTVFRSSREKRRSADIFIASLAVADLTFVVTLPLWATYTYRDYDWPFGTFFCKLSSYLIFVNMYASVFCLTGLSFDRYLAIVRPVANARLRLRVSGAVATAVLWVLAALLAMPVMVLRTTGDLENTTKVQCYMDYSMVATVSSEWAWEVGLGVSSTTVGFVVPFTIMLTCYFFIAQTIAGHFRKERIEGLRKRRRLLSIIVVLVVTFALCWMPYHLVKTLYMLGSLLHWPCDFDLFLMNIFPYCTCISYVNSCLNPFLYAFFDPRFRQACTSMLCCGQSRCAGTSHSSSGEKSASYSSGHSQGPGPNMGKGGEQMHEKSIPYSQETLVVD
#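 Test system – PathHunter CHO-K1 APJ (AGTRL-1) beta-arrestin reporter cells · Input – 1000 cells/well · Compound – single test compound dose, 20 µM final, 1% DMSO · Times – compound stimulation 90 min at 25 °C, detection 60 min · Technique – beta-gal luminescence · Read-out basis – APJ–arrestin association signal · Control set – negative DMSO alone, positive Apelin-13 at 10 nM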
# EBI2 antag – antagonists of human EBI2 receptor; EBI2 beta-arrestin recruitment, luminescence, 7a,25-OHC stimulated; 0.81% of 360,000 active; AID 651636; inhibition, % at 5 µM; in the data active means inhibition above about 38%;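 further: enzyme fragment complementation signal reports receptor beta-arrestin coupling in cells; 0% = agonist plus DMSO wells and 100% = wells without agonist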
# APJ antagonist – antagonists of human APJ apelin receptor; CHO-K1 APJ beta-arrestin complementation, luminescence; P35414; inhibition, % at 20 µM; 0.32% of 330,000 active;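 active means inhibition above about 40% at 20 µM, limit read from the data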;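 further: cells challenged with 10 nM apelin-13 agonist together with compound; plate controls were apelin-13 plus DMSO wells for no effect and DMSO wells lacking apelin-13 for full effect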
# CXCR6 block – blocks human CXCR6 beta-arrestin recruitment; AID 602244; 0.36% of 360,000 active; inhibition, % at 20 µM; O00574; CHO-K1 PathHunter CXCR6 beta-arrestin, luminescence; in the data active means inhibition above about 34%, passing the limit was not always enough;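 further: antagonist mode with CXCL16 agonist at 10 nM final; 0% = 10 nM CXCL16 with DMSO and 100% = unstimulated wells without agonist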
# CCR6 antag – CCR6 (human) receptor antagonism; P51684; CHO-K1 CCR6 PathHunter beta-arrestin, luminescence, CCL20-stimulated; inhibition, % at 20 µM; 0.49% of 340,000 active;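 active means compounds whose inhibition of the agonist-driven luminescence signal at 20 µM reaches about 50%, limit read from the data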;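 further: cells stimulated with CCL20 at 14 nM final; plate controls were DMSO with CCL20 for no effect and DMSO without agonist for full effect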
# EBI2 conf – EBI2 (human) antagonism, single concentration confirmation; shares compounds with EBI2 antag; EBI2 beta-arrestin luminescence, 7a,25-OHC antagonism; inhibition, % at 5 µM; 29% of 2,400 active; AID 651997;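 active means inhibition of at least 50%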
# EBI2 agonist – activates EBI2, counter-screen for EBI2 antagonists; shares compounds with EBI2 antag; EBI2-expressing cells, agonist mode, luminescence, 60 min; 0% vehicle, 100% 7α,25-dihydroxycholesterol control; activation, % at 5 µM; 2,400 tested, under 10 active;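 active means activation of at least 50%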
# bGal cs – beta-galactosidase inhibition counter-screen; shares compounds with EBI2 antag; purified beta-galactosidase, luminescent Galacton Star, 15 min; AID 652176; inhibition, % at 5 µM; 1% of 2,400 active;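 active means replicate-average signal at least 3 plate SD below neutral wells, shown as high inhibition, flagging enzyme-inhibiting false positives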;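 further: 0% = DMSO wells with enzyme and 100% = wells lacking enzyme; higher means stronger loss of beta-gal luminescence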
# * = called active by the depositor; · = no result shown.
SMILES,APJ agonist,EBI2 antag,APJ antagonist,CXCR6 block,CCR6 antag,EBI2 conf,EBI2 agonist,bGal cs
COc1ccc(-c2cc(C3CCN(c4ccc(C(C)=O)cc4[N+](=O)[O-])CC3)[nH]n2)cc1,0,9,7,14,18,·,·,·
CCCCCCN1CCN(C2CN(C3CCCCC3)S(=O)(=O)C2)CC1 (stereo not given),·,-1,·,6,·,·,·,·
OC(COc1ccc(Br)cc1)CN1CCN(c2ccccc2)CC1 (stereo not given),-5,48*,8,3,0,23,0,-12
Cc1ccc(C2=NS(=O)(=O)N(C)C(C(=O)NC(C)c3ccccc3)=C2)cc1 (stereo not given),-2,40*,9,4,20,19,1,5
CCc1c(-c2ccc(OC)cc2)ncn1Cc1cccc(-c2ccccc2)c1,·,-6,·,·,·,·,·,·
CC(=O)c1ccc(N2CCN(C(=O)c3cc(-c4ccncc4)nc4ccc(Cl)cc34)CC2)cc1,18,45*,-30,-25,-2,25,2,8
CCN(CC)CCCn1c2c(c(SCC(=O)Nc3ccc(F)c(F)c3)nc1=O)CCC2,-6,7,6,3,6,·,·,·
N#Cc1ccc(NCC(=O)N2CCN(S(=O)(=O)c3ccccc3)CC2)cc1,-2,35,-1,-2,3,·,·,·
CC(=O)c1ccc(S(=O)(=O)N2CCN(CCOc3ccc(Br)cc3)CC2)cc1,-1,90*,5,-7,10,58*,2,5
Cc1cc(C)c(C(O)c2ncc(-c3ccccc3F)[nH]2)c(C)c1 (stereo not given),·,-4,·,-3,·,·,·,·
O=C1C=C(c2ccc3ncccc3c2)C[C@@H](c2ccc(F)cc2)C1,-4,75*,9,-6,13,61*,-1,4
COc1ccccc1N1CCN(C(=O)c2cc(-c3ccc(Cl)cc3)on2)CC1,-3,58*,-15,8,0,41,0,4
Cc1ccc(NC(=O)Cn2sc3nc(C)cc(C)c3c2=O)c(Cl)c1,0,7,-14,8,12,·,·,·
C=CCC1(CC=C)CCCN1C(=O)C1CCC(=O)N(CCc2ccc(Cl)cc2)C1 (stereo not given),-7,79*,9,1,5,41,-2,-6
CCOc1ccccc1-c1cnc(NC)cn1,·,0,·,1,·,·,·,·
Cc1nn(-c2ccccc2)c(C)c1C(=O)OC(C)C(=O)Nc1ccc(C(N)=O)cc1 (stereo not given),-3,1,2,1,5,·,·,·
CC1(C(=O)Nc2cnc3ccccc3c2)CCN1C(=O)c1ccccc1CCc1ccccc1 (stereo not given),·,48*,·,8,·,37,0,-17
Cc1cc2ccccn2c1C(=O)c1ccc(N/N=C/c2ccc(C(=O)O)cc2)c([N+](=O)[O-])c1,·,-2,·,33,42,·,·,·
CC1CC2(CC(CN(C3CCCCC3)C3CCCCC3)OC2=O)C(=O)O1 (stereo not given),·,-2,·,8,·,·,·,·
COc1ccc(-n2c(Cc3cccn3C)nnc2SCC(=O)NCc2ccccc2Cl)cc1,-5,56*,11,5,19,19,1,5
Clc1ccc(OCc2nnnn2-c2ccccc2)cc1,-5,79*,7,-2,22,54*,2,4
Cc1ccc(C)c(S(=O)(=O)N2CCN(C(=O)CCCc3c[nH]c4ccccc34)CC2)c1,1,60*,-37,1,16,34,1,6
COc1ccc(NC(=O)N2CCCC(c3nc(-c4ccc(OC)cc4)no3)C2)cc1 (stereo not given),-1,58*,-5,4,11,30,1,2
Fc1cccc(Cc2c(-c3ccco3)nc3c(Cl)cc(C(F)(F)F)cn23)c1,·,23,·,6,·,·,·,·
Cc1cc(C)c2c(=O)n(CC(=O)Nc3cccc(F)c3)sc2n1,-1,11,-33,10,30,·,·,·
O=S(=O)(c1ccc(NC(=S)NN=C(Cc2ccccc2)Cc2ccccc2)cc1)N1CCOCC1,1,46*,4,0,8,-5,2,5
